# High-throughput results: PubChem, The Scripps Research Institute Molecular Screening Center
# OXTR agonist: human OXTR agonists, primary screen, fluorescence, CHO-OTR cells, Fluo-8 calcium; activation, % at 3 µM; Fluo-8 calcium fluorescence; normalized: DMSO 0%, oxytocin 100%; Oxytocin receptor (Homo sapiens), P30559; hit rate 0.32% among 320,000;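 active means activation above the mean of all tested compounds plus 3 SD, cutoff set per screening run, cut at about 20% in these data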;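 further: peak over basal fluorescence ratio from a 100 s FLIPR kinetic read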
# OXTR potentiate: human OXTR potentiators, primary screen, fluorescence, CHO-OTR cells, Fluo-8 calcium | Oxytocin receptor (Homo sapiens), P30559 | Fluo-8 calcium fluorescence, potentiator mode; 0% = oxytocin EC15, 100% = EC100 | activation, % at 3 µM | hit rate 0.061% among 320,000 | AID 2445, 2010;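 active means activation above that plate's cutoff, the mean activation of tested compounds plus 3 SD, cut at about 6.6% in these data, passing the limit was not always enough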;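 further: 100% uses oxytocin at 75 nM as the full agonist control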
#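 Assay system: CHO cell line stably expressing human OTR | Also added: Oxytocin at about EC15, sub-maximal agonist stimulus | Times: Compound 6 min at room temperature before oxytocin, 100 s read | Measured by: Fluo-8 intracellular calcium fluorescence, ex 470-495, em 515-575 nm | Controls: EC15 oxytocin alone as 0%, 75 nM oxytocin as 100%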
# CHO parental Ca: ATP-evoked calcium signal inhibitors, parental CHO, primary screen, counter-screen for OX1R antagonist project, cell-based, fluorescence, Fluo-8 calcium dye | parental CHO-K1, ATP-induced calcium, Fluo-8 fluorescence | inhibition, % at 5.6 µM | hit rate 0.63% among 330,000 | AID 463079, 2010;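 active means inhibition above that plate's mean sample inhibition plus 3 SD, cut at about 26% in these data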;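 further: 0% = ATP-challenged DMSO wells and 100% = DMSO wells without ATP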
#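 Assay system: parental CHO cells; Read-out basis: percent inhibition of ATP-evoked calcium rise, normalized to controls; Benchmarks: ATP and no-ATP DMSO wells; Compound dosing: single nominal dose of 5.6 µM per compound; Signal: Fluo-8 calcium dye fluorescence; Also added: ATP as calcium-mobilizing challenge; Repeats: singlicate.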
# V1aR counter: agonists of human V1a receptor, primary screen, counter-screen for OXTR agonist project, fluorescence, CHO-V1R cells; Vasopressin V1a receptor (Homo sapiens), P37288; activation, % at 3 µM; AID 2797, 2010; Fluo-8 calcium fluorescence, agonist mode; 0% DMSO, 100% 3 nM vasopressin; hit rate 0.25% among 320,000;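 active means activation above the mean activation of all tested compounds plus 3 SD, per screening run, cut at about 20% in these data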;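 further: signal is peak over basal fluorescence ratio across a 100 second FLIPR read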
# Target sequence (P37288 whole entry, looked up): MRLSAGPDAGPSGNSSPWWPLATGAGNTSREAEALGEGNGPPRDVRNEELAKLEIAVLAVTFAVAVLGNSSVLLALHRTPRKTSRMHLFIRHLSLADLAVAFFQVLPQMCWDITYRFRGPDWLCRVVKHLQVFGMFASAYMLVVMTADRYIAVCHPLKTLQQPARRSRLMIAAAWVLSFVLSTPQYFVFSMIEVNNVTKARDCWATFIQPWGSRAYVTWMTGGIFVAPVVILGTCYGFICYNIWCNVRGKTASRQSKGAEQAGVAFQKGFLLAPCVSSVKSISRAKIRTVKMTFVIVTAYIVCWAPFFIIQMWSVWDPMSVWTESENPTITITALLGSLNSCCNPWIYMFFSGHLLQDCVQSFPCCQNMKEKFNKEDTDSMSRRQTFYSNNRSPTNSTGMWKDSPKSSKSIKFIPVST
# OX1R antag-1: OX1R (HCRTR1) antagonists, primary screen, fluorescence, CHO/OX1R cells, Fluo-8 calcium, orexin A; Orexin/Hypocretin receptor type 1 (Homo sapiens), O43613; Fluo-8 calcium fluorescence; inhibition, % at 5 µM; hit rate 0.43% among 330,000;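 active means inhibition above its plate's threshold, mean inhibition of all tested compounds on the plate plus 3 SD, cut at about 37% in these data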;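 further: 0% = orexin A challenge wells and 100% = SB-334867-A antagonist wells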
# OX1R antag-2: antagonists of human orexin 1 receptor (OX1R); Orexin/Hypocretin receptor type 1 (Homo sapiens), O43613; OX1R-expressing cells, FRET antagonist read-out; inhibition, % at 6.6 µM; hit rate 1.8% among 330,000; AID 485270, 2010; in the data active means inhibition mostly above about 38%, no sharp cut-off; inactive means mostly below about 40%;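 further: 0% = agonist challenge alone and 100% = reference antagonist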
# The depositor's hits bear a star; . = no result shown. Hits are enriched below; roughly 2.7% of the tested compounds scored in any of these assays.
SMILES,OXTR agonist,OXTR potentiate,CHO parental Ca,V1aR counter,OX1R antag-1,OX1R antag-2
COc1cc(/C=N/Nc2ccccc2[N+](=O)[O-])cc(OC)c1O,-2,-9,-15,-1,-11,17
O=C(c1cc(COc2ccc3ncccc3c2)on1)N1CCC(O)CC1,8,-25,19,8,-2,15
C=CCNC(=S)NC(=O)c1csc([N+](=O)[O-])c1,-2,2,-26,0,-31,19
O=C(CN1CCC(NC(=O)c2ccco2)CC1)Nc1ccccc1C(F)(F)F,1,3,-19,2,-12,12
CC(C)NC(=O)c1ccc(COc2ccc(C(C)(C)C)cc2)o1,5,-18,66*,4,40,4
O=C(CCCN1C(=O)/C(=C/c2ccco2)SC1=S)Nc1cccc(C(=O)O)c1,1,-5,-5,3,-1,61*
O=C(NNC(=O)c1cc(-c2cccnc2)nc2ccccc12)Nc1ccc(Cl)cc1,2,-23,59*,2,27,32
C[C@H]1CCC(=O)N([C@H](CSc2ccc(Br)cc2)Cc2ccccc2)CC1,-1,-7,-31,-2,-8,11
O=C(CN1C(=O)NC2(CCCCCC2)C1=O)c1ccc(OC(F)F)cc1OC(F)F,-2,-7,-22,1,-27,4
O=C1CCCC(O)=C1N=Nc1cccc(C(=O)O)c1,0,-16,8,0,-19,70*
O=C(/C=C/c1ccccc1)c1ccc2c(c1)OCO2,-2,-7,-21,0,-14,6
CC1Sc2ccc(S(=O)(=O)N3CCC(C(=O)NCC(C)c4ccccc4)CC3)cc2NC1=O (stereo unspecified),11,-13,34*,15,15,19
Cc1c(Cl)cccc1NC(=O)Cn1cccc1,-1,-6,-7,0,-7,4
CCc1ccc([C@@H]2CC=C(C(=O)O)[C@H](c3cccc(Cl)c3)N2S(=O)(=O)c2ccc(C)cc2)cc1,-2,-16,-16,-1,22,71*
Cc1oncc1C(=O)N1CCCC(CO)(Cc2ccc(F)cc2F)C1 (stereo unspecified),0,-10,-10,0,-15,2
O=[N+]([O-])c1c(NCCO)cc(N2CCN(Cc3ccc4c(c3)OCO4)CC2)c2nonc12,0,-3,-17,0,-4,20
Cc1nnsc1C(=O)N/N=C/c1ccc2ccccc2c1O,67*,-13,23,47*,23,64
Cc1ccc(C(=O)NCC(=O)NCC(c2cccs2)N(C)C)cc1C (stereo unspecified),1,7,-10,1,6,3
O=C(Nc1ccccc1)Nc1ccc(-n2ccc(C(F)(F)F)n2)cc1,5,-17,41*,9,37,24
CS(=O)(=O)C1=NSC2=NC(=O)/C(=C\c3cccn3-c3ccccc3Cl)C(=N)N21,-1,-6,-14,0,-24,64*
CCN(CC)S(=O)(=O)c1ccc(C)c(NC(=O)CNc2cccc(S(=O)(=O)N3CCOCC3)c2)c1,-1,-1,-12,0,-24,11
O=C(ONC1=NCCCCC1)c1ccc([N+](=O)[O-])cc1,0,-11,-10,0,3,50*
COc1cccc(OCC(O)CN2CCC(CN3C(=O)c4cccc5cccc(c45)C3=O)CC2)c1 (stereo unspecified),3,-4,-5,1,-22,35
COc1ccc(C)cc1S(=O)(=O)N1CCN(C/C=C/c2ccccc2)CC1,0,-5,-19,1,-14,12
COCCNC(=S)N1CCN(c2nc(-c3ccc(F)cc3)cs2)CC1,10,-23,-1,9,-10,-1
SMILES,OXTR agonist,OXTR potentiate,CHO parental Ca,V1aR counter,OX1R antag-1,OX1R antag-2
O[C@@H](c1cc(C(F)(F)F)nc2c(C(F)(F)F)cccc12)[C@H]1CCCCN1,17,-18,13,9,-10,3
C=CCn1c(=O)c(CCC(=O)Nc2ccc(N3CCOCC3)cc2)nc2cc(C(F)(F)F)ccc21,0,-5,-11,1,-4,-2
O=C(O)c1cccc(NC(=S)N/N=C/c2ccccc2OCc2ccc(Br)cc2)c1,-2,-10,42*,0,16,50
CCOc1ccc([C@@H]2CC=C(C(=O)O)[C@H](c3cccc(Cl)c3)N2S(=O)(=O)c2ccc(C)cc2)cc1,-1,-17,4,-1,-18,55*
CC(=O)N1CCN(C(=O)COC(=O)COc2ccc(C#N)cc2)CC1,0,-5,0,0,-8,8
O=C(/C=C/c1cccc(O)c1)c1ccc(N2CCOCC2)cc1,4,-3,-12,1,-9,14
CC(C)(C)c1cc(CCC(=O)NNC(=S)NC(=O)c2ccccc2)cc(C(C)(C)C)c1O,58*,-19,-4,31*,-2,-3
CC(C)(C)C(=O)NCC12C=CC(O1)C1C(=O)N(c3ccccc3)C(=O)C12 (stereo unspecified),1,-1,-11,0,-19,2
CCCCN1CC[C@H]2C=CC[C@@H](C(=O)Nc3ccc(Cl)c(C(F)(F)F)c3)[C@H]2C1=O,-1,-1,-7,0,3,44
O=C(CSCc1cccc(Br)c1)N=Nc1c(O)[nH]c2ccccc12,-2,-10,-16,-1,5,51*
CC(=O)OC[C@]12CC[C@H]3[C@@](C)(CC[C@H]4C(C)(C)CCC[C@]34C)[C@@H]1C[C@H](C1=CC(=O)O[C@@H]1OC(C)=O)O2,4,-11,64*,1,19,0
COc1ccccc1NC(=O)C1CCCN(S(=O)(=O)c2cccc3nsnc23)C1 (stereo unspecified),-1,-3,-28,0,-21,52
Cc1ccc(Sc2c(C(=O)Nc3ccc(F)cc3F)c(C(F)(F)F)nn2C)cc1,0,-6,-23,0,-30,6
COc1ccc(/C=N/NC(=O)c2cc3c(OC)ccc(OC)c3[nH]2)cc1O,1,0,-14,1,-9,62*
CCc1nc(N2CCN(C(=O)c3ccco3)CC2)c2oc3ccccc3c2n1,-2,2,-25,-1,-10,51*
O=C(Cn1cc([N+](=O)[O-])nc1[N+](=O)[O-])N1CCN(c2ccccc2)CC1,1,1,9,1,-7,48*
